Reference: ChEMBL document CHEMBL1137774, “Conjugation of 2-(1'-hexyloxyethyl)-2-devinylpyropheophorbide-a (HPPH) to carbohydrates changes its subcellular distribution and enhances photodynamic activity in vivo” (J Med Chem, 2009)

Tests used:
RIF = test: Photosensitizing activity in ABCG2-expressing mouse RIF cells assessed as induction STAT3 covalent cross linking pretreated for 4 hrs followed by irradiation exposure to 665 nm light at 3 J/cm2 by Western blotting; format: functional, cell-based
Procedure, shortened: (§1)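 Cells incubated 4 h with PS at indicated concentrations in 10% FCS medium, exposed to 665 nm light at 3 J/cm², extracted immediately. STAT-3 cross-linked product detected by Western blot, relative level by densitometry.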

[1] = Photocytotoxicity against ABCG2-expressing mouse RIF cells xenografted in C3H mouse assessed as tumor control at 0.47 umol/kg, iv followed by exposure to irradiation at 135 J/cm2 relative to control; format: functional
Procedure, shortened: (§2)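 Mice bearing shoulder tumours (C3H/RIF, BALB/c/Colon26) injected intravenously at 0.47 μmol/kg. Tumours irradiated with 665 nm laser 24 h later at 135 J/cm², 75 mW/cm² or 48 J/cm², 7 mW/cm². Tumour volume by calipers, V=(L×W²)×0.5. Groups of 5–10 mice; curves compared by Cox–Mantel test.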

Mus musculus = test: Skin toxicity in ABCG2-expressing mouse RIF cells xenografted in irradiation exposed C3H mouse assessed as foot response after 24 to 96 hrs; format: organism-based; settings: in vivo
[2] = Partition coefficient, log P of the compound; format: physicochemical; settings: octanol/water
Colon 26 [3] = test: Photocytotoxicity against ABCG2-deficient mouse Colon 26 cells xenografted in BALB/c mouse assessed as tumor control at 0.47 umol/kg, iv followed by exposure to irradiation at 48 J/cm2 relative to control; format: functional; procedure, shortened: as §2
[4] = Photocytotoxicity against ABCG2-expressing mouse RIF cells xenografted in C3H mouse assessed as tumor control at 0.47 umol/kg, iv followed by exposure to irradiation at 48 J/cm2 relative to control; format: functional; procedure, shortened: as §2
[5] = Drug uptake in ABCG2-expressing mouse RIF cells assessed as increase in mitochondrial localization at 3 uM for 24 hrs in presence of 10% FCS by fluorescence microscopy; format: ADME, cell-based; settings: 2 µM, in the assay text read “2 uM” for “3 uM”
Procedure, shortened: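 RIF cells grown on poly-L-lysine-coated coverslips, co-incubated with PS and organelle trackers in 10% FCS medium for 3–4 h or 24 h, PBS-washed, imaged at 40× by inverted fluorescence microscopy. Trackers: MitoTracker Green 1 μM 1 h (mitochondria); LysoTracker Green 0.5 μM 0.5 h or 0.1 μm Fluospheres overnight (lysosomes); Bodipy C5 ceramide–albumin 5 μM (Golgi).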

Colon 26 [6] = test: Photosensitizing activity in ABCG2-deficient mouse Colon 26 cells assessed as induction STAT3 covalent cross linking pretreated for 4 hrs followed by irradiation exposure to 665 nm light at 3 J/cm2 by Western blotting; format: functional, cell-based; procedure, shortened: as §1

With `CCCCCCOC(C)c1c(C)c2cc3nc(c4c5[nH]c(cc6nc(cc1[nH]2)C(C)=C6CC)c(C)c5C(=O)C4)[C@@H](CCC(=O)O)[C@@H]3C` (stereo partly drawn) [HPPH] the Activity (RIF) was “Dose-dependent effect”, the Activity [1] was 50% and the Activity (Mus musculus) was “Toxic”. For the same molecule, the logP [2] was 6, the Activity (Colon 26 [3]) was 30% and the Activity [4] was 40%. For the same molecule, the Drug uptake [5] was “Active” and the Activity (Colon 26 [6]) was “Dose-dependent effect”.
